# Entries after “also recorded” stand apart in the source; their conditions may differ. Like-named read-outs stand apart in the source and are kept apart here.
# How the values were obtained:
# Assay type in all cases: cell-based
# HeLa cells = experiment: cytotoxicity in uninfected HeLa cells; details: HeLa cell cultures, microscopically detectable alteration of cell morphology
# Outline: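 Uninfected HeLa cells were treated with serial dilutions of test compound, run in parallel with the CPE-reduction antiviral assay. Minimum cytotoxic concentration was the lowest concentration causing microscopically detectable alteration of normal cell morphology. CC50 was the 50% cytotoxic concentration, measured as cell viability by the colorimetric formazan-based MTS assay.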
# Candida albicans = experiment: MIC by tube dilution, C. albicans; details: 48 h
# Staphylococcus aureus = experiment: MIC by tube dilution, S. aureus; details: 24 h, read-out: pMICsa (Eq. (1)) Obs.
# Outline: (§1)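 Tube-dilution MIC. Test compound was dissolved in DMSO at 100 μg/mL, then serially diluted in double-strength nutrient broth (I.P.). Tubes were incubated at 37 °C for 24 h. MIC was the lowest concentration that inhibited microbial growth. MIC values were converted to pMIC for QSAR.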
# [1] = system: S. aureus, B. subtilis, E. coli, C. albicans and A. niger; experiment: average antimicrobial activity
# Outline: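 Tube-dilution MIC with test compound dissolved in DMSO at 100 μg/mL. Bacteria grew in double-strength nutrient broth at 37 °C for 24 h. C. albicans grew in Sabouraud dextrose broth at 37 °C for 48 h, and A. niger in the same broth at 25 °C for 7 days. MIC was the lowest growth-inhibiting concentration, converted to pMIC. pMICam = mean of the five pMIC values.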
# Escherichia coli = experiment: MIC by tube dilution, E. coli; details: 24 h, read-out: pMICec (Eq. (3)) Obs.
# Outline: as §1
# Bacillus subtilis = experiment: MIC by tube dilution, B. subtilis; details: 24 h, read-out: pMICbs (Eq. (2)) Obs.
# Outline: as §1
# [2] = system: Vesicular stomatitis virus
# B. subtilis = experiment: MBC determination, B. subtilis; details: static when MBC 3-fold higher than MIC
# Outline: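 100 μL of culture from each tube that stayed clear in the MIC test was subcultured on fresh medium. MBC was the lowest compound concentration producing a 99.9% end-point reduction.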
# [3] = read-out: pMICca (Eq. (4)) Obs.
# [4] = read-out: pMICam (Eq. (9)) Obs.
# [5] = read-out: pMICam MLR (Eq. (10)) Obs.
smiles,measurement,setting,value
"Nc1ncnc2c1ncn2C[C@H](O)CO [(S)-DHPA, reference compound]",Cytotoxicity Minimum cytotoxic conc.,HeLa cells,>250 µM
CCCCCCCCCCCC(=O)N/N=C/c1ccccc1 [Compound 1],MIC,Candida albicans; [3],61.7 µM
same,MIC,Staphylococcus aureus,41.7 µM
same,MIC,[1]; [4],50.1 µM
same,MIC,[1]; [5],50.1 µM
same,MIC,Escherichia coli,41.7 µM
same,MIC,Bacillus subtilis,50.1 µM
CCCCCCCCCCCCCC(=O)N/N=C/c1ccccc1 [Compound 2],MIC,Candida albicans; [3],57.5 µM
same,MIC,Staphylococcus aureus,38 µM
same,MIC,[1]; [4],45.7 µM
same,MIC,[1]; [5],45.7 µM
same,MIC,Escherichia coli,43.7 µM
same,MIC,Bacillus subtilis,38 µM
CCCCCCCCCCCCCCCC(=O)N/N=C/c1ccccc1 [Compound 3],MIC,Candida albicans; [3],17.4 µM
same,MIC,Staphylococcus aureus,34.7 µM
same,MIC,[1]; [4],38.9 µM
same,MIC,[1]; [5],38.9 µM
same,MIC,Escherichia coli,31.6 µM
same,MIC,Bacillus subtilis,34.7 µM
CCCCCCCCCCCCCCCCCC(=O)N/N=C/c1ccccc1 [Compound 4],MIC,Candida albicans; [3],8.13 µM
same,MIC,Staphylococcus aureus,32.4 µM
same,MIC,[1]; [4],24.5 µM
same,MIC,[1]; [5],24.5 µM
same,MIC,Escherichia coli,16.2 µM
same,MIC,Bacillus subtilis,32.4 µM
C/C=C/C=C/C(=O)N/N=C/c1ccccc1 [Compound 5],MIC,Candida albicans; [3],117 µM
same,MIC,Staphylococcus aureus,58.9 µM
same,MIC,[1]; [4],58.9 µM
same,MIC,[1]; [5],58.9 µM
same,MIC,Escherichia coli,58.9 µM
same,MIC,Bacillus subtilis,58.9 µM
O=C(/C=C/c1ccccc1)N/N=C/c1ccccc1 [Compound 6],MIC,Candida albicans; [3],12.6 µM
same,MIC,Staphylococcus aureus,50.1 µM
same,MIC,[1]; [4],33.1 µM
same,MIC,[1]; [5],33.1 µM
same,MIC,Escherichia coli,50.1 µM
same,MIC,Bacillus subtilis,50.1 µM
Cc1cccc(C(=O)N/N=C/c2ccccc2)c1 [Compound 7],MIC,Candida albicans; [3],13.2 µM
same,MIC,Staphylococcus aureus,52.5 µM
same,MIC,[1]; [4],34.7 µM
same,MIC,[1]; [5],34.7 µM
same,MIC,Escherichia coli,52.5 µM
same,MIC,Bacillus subtilis,52.5 µM
Cc1ccc(C(=O)N/N=C/c2ccccc2)cc1 [Compound 8],MIC,Candida albicans; [3],45.7 µM
same,MIC,Staphylococcus aureus,52.5 µM
same,MIC,[1]; [4],38.9 µM
same,MIC,[1]; [5],38.9 µM
same,MIC,Escherichia coli,52.5 µM
same,MIC,Bacillus subtilis,52.5 µM
COc1cc(OC)cc(C(=O)N/N=C/c2ccccc2)c1 [Compound 9],Cytotoxicity Minimum cytotoxic conc.,HeLa cells,100 µg/mL
same,"antiviral activity against Vesicular stomatitis virus (VSV), in words",[2],active; also recorded: antiviral potential
same,MIC,Candida albicans; [3],11 µM
same,MIC,Staphylococcus aureus,43.7 µM
same,MIC,[1]; [4],28.8 µM
same,MIC,[1]; [5],28.8 µM
same,MIC,Escherichia coli,43.7 µM
same,MIC,Bacillus subtilis,43.7 µM
O=C(N/N=C/c1ccccc1)c1cc([N+](=O)[O-])cc([N+](=O)[O-])c1 [Compound 10],MIC,Candida albicans; read-out: pMICca,20 µM
same,MIC,Candida albicans; [3],20 µM
same,MIC,Staphylococcus aureus,39.8 µM
same,MIC,[1]; [4],30.2 µM
same,MIC,[1]; [5],30.2 µM
same,MIC,Escherichia coli,39.8 µM
same,MIC,Bacillus subtilis,39.8 µM
CCCCCCCCCCCC(=O)N/N=C/c1ccccc1Cl [Compound 11],MIC,Candida albicans; [3],18.6 µM
same,MIC,Staphylococcus aureus,37.2 µM
same,MIC,[1]; [4],27.5 µM
same,MIC,[1]; [5],27.5 µM
same,MIC,Escherichia coli,15.8 µM
same,MIC,Bacillus subtilis,37.2 µM
CCCCCCCCCCCCCC(=O)N/N=C/c1ccccc1Cl [Compound 12],MIC,Candida albicans; [3],75.9 µM
same,MIC,Staphylococcus aureus,33.9 µM
same,MIC,[1]; [4],46.8 µM
same,MIC,[1]; [5],46.8 µM
same,MIC,Escherichia coli,33.9 µM
same,MIC,Bacillus subtilis,33.9 µM
CCCCCCCCCCCCCCCC(=O)N/N=C/c1ccccc1Cl [Compound 13],MIC,Candida albicans; [3],7.94 µM
same,MIC,Staphylococcus aureus,31.6 µM
same,MIC,[1]; [4],26.9 µM
same,MIC,[1]; [5],26.9 µM
same,bacteriostatic/bactericidal action against B. subtilis,B. subtilis,active bactericidal agents
same,MIC,Escherichia coli,31.6 µM
same,MIC,Bacillus subtilis,32.4 µM
CCCCCCCCCCCCCCCCCC(=O)N/N=C/c1ccccc1Cl [Compound 14],MIC,Candida albicans; [3],14.8 µM
same,MIC,Staphylococcus aureus,29.5 µM
same,MIC,[1]; [4],28.8 µM
same,MIC,[1]; [5],28.8 µM
same,bacteriostatic/bactericidal action against B. subtilis,B. subtilis,active bactericidal agents
same,MIC,Escherichia coli,29.5 µM
same,MIC,Bacillus subtilis,29.5 µM
C/C=C/C=C/C(=O)N/N=C/c1ccccc1Cl [Compound 15],MIC,Candida albicans; [3],25.1 µM
same,MIC,Staphylococcus aureus,50.1 µM
same,MIC,[1]; [4],39.8 µM
same,MIC,[1]; [5],39.8 µM
same,MIC,Escherichia coli,50.1 µM
same,MIC,Bacillus subtilis,50.1 µM
O=C(/C=C/c1ccccc1)N/N=C/c1ccccc1Cl [Compound 16],MIC,Candida albicans; read-out: pMICca,17.4 µM
same,MIC,Candida albicans; [3],17.4 µM
same,MIC,Staphylococcus aureus,43.7 µM
same,MIC,[1]; [4],30.2 µM
same,MIC,[1]; [5],30.2 µM
same,MIC,Escherichia coli,43.7 µM
same,MIC,Bacillus subtilis,43.7 µM
Cc1cccc(C(=O)N/N=C/c2ccccc2Cl)c1 [Compound 17],MIC,Candida albicans; [3],45.7 µM
same,MIC,Staphylococcus aureus,45.7 µM
same,MIC,[1]; [4],42.7 µM
same,MIC,[1]; [5],42.7 µM
same,MIC,Escherichia coli,45.7 µM
same,MIC,Bacillus subtilis,45.7 µM
Cc1ccc(C(=O)N/N=C/c2ccccc2Cl)cc1 [Compound 18],MIC,Candida albicans; read-out: pMICca,24.5 µM
same,MIC,Candida albicans; [3],24.5 µM
same,MIC,Staphylococcus aureus,45.7 µM
same,MIC,[1]; [4],35.5 µM
same,MIC,[1]; [5],35.5 µM
same,MIC,Escherichia coli,45.7 µM
same,MIC,Bacillus subtilis,45.7 µM
COc1cc(OC)cc(C(=O)N/N=C/c2ccccc2Cl)c1 [Compound 19],Cytotoxicity Minimum cytotoxic conc.,HeLa cells,100 µg/mL
same,"antiviral activity against Vesicular stomatitis virus (VSV), in words",[2],active; also recorded: antiviral potential
same,MIC,Candida albicans; [3],9.77 µM
same,MIC,Staphylococcus aureus,38.9 µM
same,MIC,[1]; [4],27.5 µM
same,MIC,[1]; [5],27.5 µM
same,MIC,Escherichia coli,38.9 µM
same,MIC,Bacillus subtilis,38.9 µM
O=C(N/N=C/c1ccccc1Cl)c1cc([N+](=O)[O-])cc([N+](=O)[O-])c1 [Compound 20],MIC,Candida albicans; [3],8.91 µM
same,MIC,Staphylococcus aureus,35.5 µM
same,MIC,[1]; [4],25.1 µM
same,MIC,[1]; [5],25.1 µM
same,MIC,Escherichia coli,35.5 µM
same,MIC,Bacillus subtilis,35.5 µM
"NC(=O)c1ncn([C@@H]2O[C@H](CO)[C@@H](O)[C@H]2O)n1 [Ribavirin, reference compound]",Cytotoxicity Minimum cytotoxic conc.,HeLa cells,>250 µM

# Reference: publication PMC7127590 (European Journal of Medicinal Chemistry, 2010)
